Calls of active or inactive are those of the source. The calls are words filed in the database; no cut-off is given here.
Columns and labels:
[1] = target: T1, Corticotropin-releasing factor receptor 1 (Rattus norvegicus, UniProt P35353); test: Antagonist activity at CRF1 receptor in rat brain homogenates assessed as inhibition of CRF-stimulted cAMP production; type: functional, tissue-based
T1 sequence (P35353 whole entry): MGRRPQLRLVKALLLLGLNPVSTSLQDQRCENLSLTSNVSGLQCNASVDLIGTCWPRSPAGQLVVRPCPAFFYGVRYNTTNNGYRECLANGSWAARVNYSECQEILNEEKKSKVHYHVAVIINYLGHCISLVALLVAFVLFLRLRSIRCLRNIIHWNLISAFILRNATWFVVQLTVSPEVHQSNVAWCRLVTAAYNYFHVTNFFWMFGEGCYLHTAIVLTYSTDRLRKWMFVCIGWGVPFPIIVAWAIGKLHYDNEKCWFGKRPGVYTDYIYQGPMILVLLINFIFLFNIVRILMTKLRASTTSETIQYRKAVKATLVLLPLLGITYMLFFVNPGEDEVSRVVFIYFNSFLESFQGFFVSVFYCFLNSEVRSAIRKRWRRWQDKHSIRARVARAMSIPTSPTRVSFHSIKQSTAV
Procedure, shortened: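 Rat cortical homogenate (0.8 mg original wet weight tissue) incubated 10 min at 37 °C in 100 mM Tris-HCl pH 7.4, 10 mM MgCl2, 0.4 mM EGTA, 0.1% BSA, 1 mM IBMX, creatine phosphate/phosphocreatine kinase, 100 nM ovine-CRF; started with 1 mM ATP/[32P]ATP; [32P]cAMP separated on Dowex and alumina columns, [3H]cAMP recovery marker; n = 3.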

Vasopressin V1a receptor = Vasopressin V1a receptor (Homo sapiens, UniProt P37288); test: Binding affinity to vasopressin V1 receptor
Sequence of Vasopressin V1a receptor (P37288 whole entry): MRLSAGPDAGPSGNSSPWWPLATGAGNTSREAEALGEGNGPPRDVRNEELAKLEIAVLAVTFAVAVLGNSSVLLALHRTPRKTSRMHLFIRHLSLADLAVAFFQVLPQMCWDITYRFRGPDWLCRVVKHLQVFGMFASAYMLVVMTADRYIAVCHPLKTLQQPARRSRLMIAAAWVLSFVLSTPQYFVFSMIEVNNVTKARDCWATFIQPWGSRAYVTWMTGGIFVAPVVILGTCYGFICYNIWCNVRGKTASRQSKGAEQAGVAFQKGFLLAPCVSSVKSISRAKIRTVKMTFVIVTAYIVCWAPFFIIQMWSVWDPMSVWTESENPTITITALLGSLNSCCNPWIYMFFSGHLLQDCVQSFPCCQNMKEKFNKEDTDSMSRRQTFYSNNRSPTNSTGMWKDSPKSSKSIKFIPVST

[2] = target: T2, Corticotropin-releasing factor receptor 2 (Homo sapiens, UniProt Q13324); test: Binding affinity to human CRF2alpha receptor
T2 sequence (Q13324 whole entry): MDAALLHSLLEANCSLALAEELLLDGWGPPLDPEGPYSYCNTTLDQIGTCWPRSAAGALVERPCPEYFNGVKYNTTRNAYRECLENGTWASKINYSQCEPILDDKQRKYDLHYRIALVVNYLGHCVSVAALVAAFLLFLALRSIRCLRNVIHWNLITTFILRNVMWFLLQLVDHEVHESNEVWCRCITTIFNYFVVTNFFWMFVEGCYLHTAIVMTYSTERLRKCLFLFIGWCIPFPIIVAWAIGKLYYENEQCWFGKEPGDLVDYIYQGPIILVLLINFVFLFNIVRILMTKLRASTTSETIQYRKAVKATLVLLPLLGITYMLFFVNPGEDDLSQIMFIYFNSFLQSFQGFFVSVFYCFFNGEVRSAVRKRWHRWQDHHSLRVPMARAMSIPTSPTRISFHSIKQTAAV

[3] = Binding affinity to serotonin receptor
[4] = target: T3, Corticotropin-releasing factor receptor 1 (Rattus norvegicus) (UniProt P35353); test: Agonist activity at CRF1 receptor in rat brain homogenates assessed as CRF-stimulted cAMP production; type: functional, tissue-based
T3 sequence (whole entry): T1 sequence (P35353 whole entry)

Canis familiaris [5] = test: Ex vivo displacement of [125I]Tyr0-ovine CRF from CRF1 receptor in dog at 5 mg/kg, po measured in plasma after 10 hrs; type: functional; details: Canis lupus familiaris
Procedure, shortened: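 Beagle dogs given 5 mg/kg po (free base), in Labrafil or Tween-80/0.5% methylcellulose 1:99; plasma drawn 2 and 10 h postdose, diluted 10-fold in binding buffer, and tested for inhibition of 125I-Tyr0-ovine-CRF binding to rat receptors; mean ± SD, n = 3.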

[6] = Binding affinity to N-type calcium channel
[7] = Binding affinity to L-type calcium channel
[8] = target: T4, Alpha-2C adrenergic receptor (Homo sapiens, UniProt P18825); test: Binding affinity to adrenergic alpha2c receptor
T4 sequence (P18825 whole entry): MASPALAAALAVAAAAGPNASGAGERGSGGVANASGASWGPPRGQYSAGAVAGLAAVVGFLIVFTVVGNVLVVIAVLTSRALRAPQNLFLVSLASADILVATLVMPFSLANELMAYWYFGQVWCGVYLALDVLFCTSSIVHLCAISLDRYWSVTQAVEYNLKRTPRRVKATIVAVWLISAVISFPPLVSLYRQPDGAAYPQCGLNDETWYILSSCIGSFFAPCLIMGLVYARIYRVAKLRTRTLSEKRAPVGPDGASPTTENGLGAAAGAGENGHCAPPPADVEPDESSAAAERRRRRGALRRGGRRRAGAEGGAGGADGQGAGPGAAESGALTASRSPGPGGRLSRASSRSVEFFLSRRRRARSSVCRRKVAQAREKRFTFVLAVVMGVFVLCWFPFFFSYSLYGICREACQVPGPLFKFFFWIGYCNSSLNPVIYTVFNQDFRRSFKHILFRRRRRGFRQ

[9] = target: T5, Corticotropin-releasing factor receptor 1 (Homo sapiens, UniProt P34998); test: Binding affinity to CRF1 receptor in human IMR32 cells; type: cell-based, IMR-32
T5 sequence (P34998 whole entry): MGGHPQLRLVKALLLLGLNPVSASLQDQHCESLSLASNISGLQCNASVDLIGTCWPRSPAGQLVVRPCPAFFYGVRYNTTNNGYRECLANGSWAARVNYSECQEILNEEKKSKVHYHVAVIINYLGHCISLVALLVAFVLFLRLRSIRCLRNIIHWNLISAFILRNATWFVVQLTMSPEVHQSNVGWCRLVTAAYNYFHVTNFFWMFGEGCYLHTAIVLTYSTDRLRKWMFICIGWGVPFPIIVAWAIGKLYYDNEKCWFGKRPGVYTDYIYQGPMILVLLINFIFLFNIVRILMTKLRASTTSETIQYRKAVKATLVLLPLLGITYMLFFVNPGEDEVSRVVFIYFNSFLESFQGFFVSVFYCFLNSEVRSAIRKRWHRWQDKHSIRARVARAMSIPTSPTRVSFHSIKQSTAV

[10] = target: T6, Alpha-2B adrenergic receptor (Homo sapiens, UniProt P18089); test: Binding affinity to adrenergic alpha2b receptor
T6 sequence (P18089 whole entry): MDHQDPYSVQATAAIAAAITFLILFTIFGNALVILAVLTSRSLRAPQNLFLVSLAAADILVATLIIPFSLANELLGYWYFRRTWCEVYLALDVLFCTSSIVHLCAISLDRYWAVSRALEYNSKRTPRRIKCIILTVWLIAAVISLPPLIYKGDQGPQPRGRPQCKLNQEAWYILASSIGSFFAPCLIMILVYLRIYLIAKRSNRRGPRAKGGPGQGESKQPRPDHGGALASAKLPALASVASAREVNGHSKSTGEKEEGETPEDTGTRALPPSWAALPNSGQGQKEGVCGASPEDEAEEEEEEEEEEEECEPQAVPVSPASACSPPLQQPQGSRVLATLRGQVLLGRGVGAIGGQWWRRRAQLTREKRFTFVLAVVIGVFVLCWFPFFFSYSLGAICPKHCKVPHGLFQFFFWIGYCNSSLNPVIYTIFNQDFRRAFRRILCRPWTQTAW

[11] = target: T7, Corticotropin-releasing factor receptor 2 (Homo sapiens) (UniProt Q13324); test: Agonist activity at human cloned CRF2alpha receptor expressed in HEK293 cells; type: functional, cell-based
T7 sequence (whole entry): T2 sequence (Q13324 whole entry)

[12] = target: T7, Corticotropin-releasing factor receptor 2 (Homo sapiens); test: Antagonist activity at human cloned CRF2alpha receptor expressed in HEK293 cells; type: functional, cell-based
Canis familiaris [13] = test: Hepatic blood flow in iv dosed Beagle dog; type: ADME, organism-based, Canis lupus familiaris, Liver; details: in vivo

IC50 [1] [µM]	IC50 (Vasopressin V1a receptor) [µM]	IC50 [2] [µM]	IC50 [3] [µM]	Activity [4]	IC50 [6] [µM]	IC50 [7] [µM]	IC50 [8] [µM]	IC50 [9] [µM]	IC50 [10] [µM]	Activity [11]	Activity [12]	QH (Canis familiaris [13]) [mL/min/kg]	Structure (SMILES)	inhibition in vivo at 5 mg/kg (Canis familiaris [5]) [%]
0.036	> 1	> 1	> 1	inactive	> 1	> 1	> 1	0.0012	> 1	inactive	inactive	–	CCC(CC)Nc1nc(C)nc2c(-c3cc(F)c(OC)cc3Cl)c(C)nn12	66
0.066	> 1	> 1	> 1	inactive	> 1	> 1	> 1	0.0047	> 1	inactive	inactive	31	COCCN(CCOC)c1nc(C)nc2c(-c3ccc(OC)cc3C)c(C)nn12	37
0.038	> 1	> 1	> 1	inactive	> 1	> 1	> 1	0.0152	> 1	inactive	inactive	31	COCCN(CCOC)c1nc(C)nc2c(-c3cc(C)c(OC)cc3C)c(C)nn12	44
0.11	> 1	> 1	> 1	inactive	> 1	> 1	> 1	0.0034	> 1	inactive	inactive	31	CC[C@@H](C)Nc1nc(C)nc2c(-c3c(C)cc(OC)cc3OC)c(C)nn12	83

From ChEMBL document CHEMBL1138477, “8-(4-Methoxyphenyl)pyrazolo[1,5-a]-1,3,5-triazines: selective and centrally active corticotropin-releasing factor receptor-1 (CRF1) antagonists” (J Med Chem, 2009)
